# Calls of active or inactive are those of the source. The calls are words filed in the database; no cut-off is given here.
# Legend:
# Escherichia coli = assay: Activity of Escherichia coli PNP assessed per mg of protein at 100 uM by UV spectrometric analysis
# Method in brief: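 Samples taken at several times; substrate and product resolved by C-18 HPLC (5–50% acetonitrile gradient, NH₄H₂PO₄ pH 4.5) with UV detection. Rate in nmoles/mg/h; mean of at least 2 measurements.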
# CCRF-CEM = assay: Cytotoxicity against human CCRF-CEM cells after 72 hrs by coulter counting; assay type: functional, cell-based
# PC-3 = assay: Cytotoxicity against human PC3 cells assessed as cell viability after 72 hrs by sulforhodamine B assay; assay type: functional, cell-based; settings: PC-3, 72 h
# Method in brief: (§1)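 Cells plated and kept at 37 °C with a range of compound concentrations for 72 h of continuous exposure; viability by sulforhodamine B staining, absorbance at 570 nm; concentration inhibiting growth by 50% determined from a single experiment.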
# ZR-75-1 = assay: Cytotoxicity against human ZR-75-1 cells assessed as cell viability after 72 hrs by sulforhodamine B assay; assay type: functional, cell-based; settings: ZR-75-1, 72 h; method in brief: as §1
# NCI-H23 [1] = assay: Cytotoxicity against human NCI-H23 cells assessed as cell viability after 72 hrs by sulforhodamine B assay; assay type: functional, cell-based; settings: NCI-H23, 72 h; method in brief: as §1
# DLD-1 = assay: Cytotoxicity against human DLD1 cells assessed as cell viability after 72 hrs by sulforhodamine B assay; assay type: functional, cell-based; settings: DLD-1, 72 h; method in brief: as §1
# CAKI-1 = assay: Cytotoxicity against human Caki1 cells assessed as cell viability after 72 hrs by sulforhodamine B assay; assay type: functional, cell-based; settings: CAKI-1, 72 h; method in brief: as §1
# LOX IMVI = assay: Cytotoxicity against human LOXIMVI cells assessed as cell viability after 72 hrs by sulforhodamine B assay; assay type: functional, cell-based; method in brief: as §1
# SNB-7 = assay: Cytotoxicity against human SNB7 cells assessed as cell viability after 72 hrs by sulforhodamine B assay; assay type: functional, cell-based; settings: SNB-7, 72 h; method in brief: as §1
# NCI-H23 [2] = assay: Antitumor activity against human NCI-H23 cells xenografted in nude mouse assessed as tumor growth inhibition at 33 to 75 mg/kg, ip qd for 9 consecutive days; assay type: functional, organism-based
# Method in brief: (§2)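 NCI-H23 tumors grown on the flanks of nude mice; once tumors were about 200 mg, animals received 33, 50 or 75 mg/kg ip daily for 9 consecutive days; tumor growth and body weight followed.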
# NCI-H23 [3] = assay: Antitumor activity against human NCI-H23 cells xenografted in nude mouse assessed as tumor growth inhibition at maximum tolerated dose, ip qd for 9 consecutive days; assay type: functional, organism-based; method in brief: as §2
# Mus musculus [4] = assay: Toxicity in nude mouse xenografted with human NCI-H23 cells assessed as mortality at 75 mg/kg, ip qd for 9 consecutive days; assay type: organism-based; design: dose 75 mg/kg, route intraperitoneal; settings: in vivo
# Method in brief: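 NCI-H23 tumours grown subcutaneously on the flanks of nude mice. Dosing began once tumours reached about 200 mg: 33, 50 or 75 mg/kg given ip once daily for 9 consecutive days. Tumour growth, deaths and body-weight loss were recorded.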
# Mus musculus [5] = assay: Toxicity in nude mouse xenografted with human NCI-H23 cells assessed as decrease in body weight at 75 mg/kg, ip qd for 9 consecutive days; assay type: organism-based; design: dose 75 mg/kg, route intraperitoneal; scale not given: the % may be the effect or the level left; settings: in vivo; method in brief: as §2
smiles,measurement,setting,value
CC(C)Cc1ncnc2c1ncn2[C@@H]1O[C@H](CO)[C@@H](O)[C@H]1O,Activity,Escherichia coli,79000 nmol/h
same,IC50,CCRF-CEM,> 130 µM
CCCc1ncnc2c1ncn2[C@@H]1O[C@H](CO)[C@@H](O)[C@H]1O,Activity,Escherichia coli,72000 nmol/h
same,IC50,CCRF-CEM,6.8 µM
CCCCc1ncnc2c1ncn2[C@@H]1O[C@H](CO)[C@@H](O)[C@H]1O,Activity,Escherichia coli,86000 nmol/h
same,IC50,CCRF-CEM,49 µM
OC[C@H]1O[C@@H](n2cnc3c(-c4ccccc4)ncnc32)[C@H](O)[C@@H]1O,IC50,PC-3,1.2 µM
same,IC50,ZR-75-1,1.2 µM
same,IC50,NCI-H23 [1],1.2 µM
same,IC50,DLD-1,6 µM
same,IC50,CAKI-1,31 µM
same,IC50,LOX IMVI,6.2 µM
same,IC50,SNB-7,31 µM
same,Activity,Escherichia coli,21000 nmol/h
same,IC50,CCRF-CEM,0.62 µM
OC[C@H]1O[C@@H](n2cnc3c(C4CC4)ncnc32)[C@H](O)[C@@H]1O,growth inhibition (GI),NCI-H23 [2],inactive
same,growth inhibition (GI),NCI-H23 [3],inactive
same,IC50,PC-3,67 µM
same,IC50,ZR-75-1,23 µM
same,Activity,Mus musculus [4],Toxic
same,IC50,NCI-H23 [1],1 µM
same,IC50,DLD-1,170 µM
same,IC50,CAKI-1,> 200 µM
same,IC50,LOX IMVI,> 200 µM
same,IC50,SNB-7,33 µM
same,Activity,Escherichia coli,51000 nmol/h
same,IC50,CCRF-CEM,1 µM
Nc1ncnc2c1ncn2[C@@H]1O[C@H](CO)[C@@H](O)[C@H]1O,Activity,Escherichia coli,398000 nmol/h
Cc1ncnc2c1ncn2[C@H]1C[C@H](O)[C@@H](CO)O1,Activity,Escherichia coli,461000 nmol/h
OC[C@H]1O[C@@H](n2cnc3c(-c4cccs4)ncnc32)[C@H](O)[C@@H]1O,growth inhibition (GI),NCI-H23 [2],inactive
same,growth inhibition (GI),NCI-H23 [3],inactive
same,IC50,PC-3,0.9 µM
same,IC50,ZR-75-1,0.3 µM
same,Activity,Mus musculus [5],14%
same,IC50,NCI-H23 [1],0.6 µM
same,IC50,DLD-1,0.9 µM
same,IC50,CAKI-1,30 µM
same,IC50,LOX IMVI,0.3 µM
same,IC50,SNB-7,10 µM
same,Activity,Escherichia coli,9900 nmol/h
same,IC50,CCRF-CEM,0.09 µM
OC[C@H]1O[C@@H](n2cnc3c(C4CCC4)ncnc32)[C@H](O)[C@@H]1O,Activity,Escherichia coli,63000 nmol/h
same,IC50,CCRF-CEM,7 µM
Cc1ncnc2c1ncn2[C@@H]1O[C@H](CO)[C@@H](O)[C@H]1O,Activity,Escherichia coli,84000 nmol/h
same,IC50,CCRF-CEM,0.02 µM
Cc1ncnc2c1ncn2[C@@H]1O[C@H](CO)[C@@H](O)[C@@H]1O,Activity,Escherichia coli,14 nmol/h
same,IC50,CCRF-CEM,> 130 µM
CCc1ncnc2c1ncn2[C@@H]1O[C@H](CO)[C@@H](O)[C@H]1O,Activity,Escherichia coli,69000 nmol/h
same,IC50,CCRF-CEM,0.72 µM
OC[C@H]1O[C@@H](n2cnc3c(C4CCCC4)ncnc32)[C@H](O)[C@@H]1O,Activity,Escherichia coli,42000 nmol/h
same,IC50,CCRF-CEM,16 µM
Nc1nc(F)nc2c1ncn2[C@@H]1O[C@H](CO)[C@@H](O)[C@@H]1O,Activity,Escherichia coli,1300 nmol/h
